The values that follow come from ChEMBL document CHEMBL3259700, “2-Amino-1,3,4-thiadiazoles in the 7-hydroxy-N-neopentyl spiropiperidine indolinyl series as potent P2Y1 receptor antagonists” (Bioorg Med Chem Lett, 2014).

Data set [1] in a line: Antiplatelet activity in human platelet-rich plasma assessed as inhibition of ADP-induced platelet aggregation in presence of 10 uM ADP.
Data set [2] in a line: Antiplatelet activity in human platelet-rich plasma assessed as inhibition of ADP-induced platelet aggregation in presence of 2.5 uM ADP.
The nature of data set [3]: Oral bioavailability in rat at 0.5 mg/kg. In kind it is ADME, organism-based. The note with it: in vivo. An outline of the steps: (§1)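 Cassette PK in rats, 0.5 mg/kg iv and 0.5 mg/kg p.o., vehicle 70% water, 10% ethanol, 10% cremophor, 10% N,N-dimethylacetamide; plasma trough concentrations taken 24 h after iv and p.o. dosing.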
The nature of data set [4]: Trough plasma concentration in rat at 0.5 mg/kg, po after 24 hrs. The note with it: read-out: Cmin. It counts as ADME, organism-based. Also noted: dose 0.5 mg/kg, route oral. Summed up: as §1
Data set [5] can be described thus: Trough plasma concentration in rat at 0.5 mg/kg, iv after 24 hrs. It counts as ADME, organism-based. Also noted: dose 0.5 mg/kg, route intravenous. The following applies: read-out: Cmin. An outline of the steps: as §1
Data set [6] can be described thus: Metabolic stability in rat liver microsomes assessed as compound remaining after 10 mins. The note with it: read-out: Stability. In kind it is ADME. Summed up:
(§2)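 Test compound incubated 10 min with 0.5 µM rat or human liver microsomes; percentage of parent remaining measured.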
Background: Liver microsomes are vesicles of endoplasmic reticulum, rich in cytochrome P450 enzymes.

A short description of data set [7]: Half life in rat at 0.5 mg/kg, iv and 0.5 mg/kg, po. It counts as ADME, organism-based. The following applies: in vivo. Summed up: as §1
In data set [8] the target is T1, P2Y purinoceptor 1 (Homo sapiens, UniProt P47900). The data set is described as follows: Displacement of [33P]2-MeS-ADP from human cloned P2Y1 receptor expressed in HEK293 cells by SPA analysis. In kind it is cell-based.
Data set [9] can be described thus: Total AUC in rat at 0.5 mg/kg, iv. On the set-up: time AUCmax, dose 0.5 mg/kg, route intravenous. It counts as ADME, organism-based. The following applies: in vivo. Summed up:
as §1

Data set [10] can be described thus: Metabolic stability in human liver microsomes assessed as compound remaining after 10 mins. In kind it is ADME. The note with it: read-out: Stability. Summed up:
as §2

A short description of data set [11]: Clearance in rat at 0.5 mg/kg, iv and 0.5 mg/kg, po. The note with it: in vivo. It counts as ADME, organism-based. An outline of the steps:
as §1

Data set [12] can be described thus: Volume of distribution at steady state in rat at 0.5 mg/kg, iv and 0.5 mg/kg, po. In kind it is ADME, organism-based. The note with it: in vivo, read-out: Vdss. Summed up: as §1
Data set [13] deals with T1, P2Y purinoceptor 1. The data set is described as follows: Inhibition of P2Y1 receptor in human washed platelets assessed as decrease in 2-methylthio-ADP-induced calcium signal transduction pathway activation by FLIPR assay. It counts as functional.

Molecules are shown by their SMILES.

As a reminder, the IC50 is the concentration that gives 50% inhibition. As a reminder, the bioavailability is the share of a dose that reaches the circulation, judged against a reference dose that is usually intravenous. High values mean good availability, low ones poor availability. The term half-life denotes the time needed for the level to fall by half in the phase considered. The low end stands for fast loss, the high end for slow loss. In general, Ki refers to the equilibrium dissociation constant of an inhibitor or competing ligand from its target. A high value points to weaker binding. Broadly, the AUC is concentration integrated over time.

T1 sequence (P47900 whole entry): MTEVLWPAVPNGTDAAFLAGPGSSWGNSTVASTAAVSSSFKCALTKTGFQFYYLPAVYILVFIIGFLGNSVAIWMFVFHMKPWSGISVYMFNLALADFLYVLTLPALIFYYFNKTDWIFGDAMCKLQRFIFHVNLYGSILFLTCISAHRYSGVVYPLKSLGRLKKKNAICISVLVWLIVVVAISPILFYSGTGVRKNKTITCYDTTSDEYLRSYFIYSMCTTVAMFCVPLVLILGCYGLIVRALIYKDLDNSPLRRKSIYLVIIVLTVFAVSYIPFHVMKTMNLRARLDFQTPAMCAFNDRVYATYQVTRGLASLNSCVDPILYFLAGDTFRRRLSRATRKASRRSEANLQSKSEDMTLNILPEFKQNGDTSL

With `CC(C)(C)c1ccccc1Oc1ncccc1NC(=O)Nc1ccc(OC(F)(F)F)cc1`, in data set [1], the IC50 was determined as 11000 nM.
For the molecule `CC(C)(C)c1ccccc1Oc1ncccc1Nc1nnc(-c2ccc(C(F)(F)F)cc2)s1`, the IC50 in data set [2] turned out to be 7500 nM.
For `CN(C)CC(C)(C)COc1cccc(-c2sc(Nc3cccnc3Oc3ccccc3C(C)(C)C)nc2C(F)(F)F)c1`, the half-inhibitory concentration (IC50) stood at 5200 nM in data set [2] and 57000 nM in [1].
`CC(C)(C)CN1CCC2(CC1)CN(c1ccccc1NC(=O)Nc1nc3ccc(Cl)nc3s1)c1c(O)ccc(Cl)c12`: the bioavailability in data set [3] stood at 36%. Further, the values for the concentration at 24 h in [4] and in data set [5] were 4.1 nM and 10 nM, respectively. Also, the remaining at 10 min in data set [6] is 86%; in data set [10], 100%. The molecule further had a half-life in data set [7] of 9.9 h. On P2Y purinoceptor 1 [8], this molecule gave a Ki of 8 nM. For the same molecule, the AUC in data set [9] stood at 1.33 µM·h. Also, the IC50 in data set [1] came to 130 nM. The clearance in data set [11] turned out to be 10 mL/min/kg. The Vd in [12] stood at 5.4 L/kg.
Turning to `CC(C)(C)CN1CCC2(CC1)CN(c1ccccc1Nc1nnc(-c3ccccc3)s1)c1c(O)ccc(C(F)(F)F)c12`, the Ki at P2Y purinoceptor 1 [8] was determined as 9.6 nM. In addition, the IC50 in data set [1] came out at 990 nM; at P2Y purinoceptor 1 [13], 0.19 nM.
For the molecule `CC(C)(C)CN1CCC2(CC1)CN(c1ccccc1Nc1nc(-c3ccccc3)ns1)c1c(O)ccc(Cl)c12`, the half-maximal inhibitory concentration (IC50) in [1] worked out at 5400 nM; on P2Y purinoceptor 1 [13], 6.4 nM.
Regarding `CC(C)(C)CN1CCC2(CC1)CN(c1ccccc1Nc1nnc(-c3ccccc3)o1)c1c(O)ccc(Cl)c12`, on P2Y purinoceptor 1 [8], the affinity, expressed as Ki, was 6.2 nM. Also, the results for the IC50 (in [1]; at P2Y purinoceptor 1 [13]) were > 10000 nM and 49 nM, respectively.
Consider `CC(C)(C)CN1CCC2(CC1)CN(c1ccccc1Nc1cc(-c3ccccc3)on1)c1c(O)ccc(Cl)c12`, for which the IC50 in [1] turned out to be 9000 nM.
Turning to `CC(C)(C)CN1CCC2(CC1)CN(c1ccccc1Nc1nc(-c3ccccc3)cs1)c1c(O)ccc(Cl)c12`, affinity at P2Y purinoceptor 1 [8] was put at a Ki of 20 nM. Also, the results for the IC50 (in [1]; at P2Y purinoceptor 1 [13]) were > 10000 nM and 54 nM, respectively.
The corresponding values for `CC(C)(C)CN1CCC2(CC1)CN(c1ccccc1Nc1ncc(-c3ccccc3)s1)c1c(O)ccc(Cl)c12` are 17 nM, 3700 nM and 2.3 nM.
Consider `Cc1ccc(-c2ccc(Nc3ccccc3N3CC4(CCN(CC(C)(C)C)CC4)c4c(Cl)ccc(O)c43)nc2)cc1`, for which the Ki at P2Y purinoceptor 1 [8] is 343 nM. Also, the IC50 in [1] is > 10000 nM.
Taken in the same sequence, the figures for `CC(C)(C)CN1CCC2(CC1)CN(c1ccccc1Nc1ccc(-c3ccccc3)nn1)c1c(O)ccc(Cl)c12` were 511 nM and > 40000 nM.
The corresponding values for `CC(C)(C)CN1CCC2(CC1)CN(c1ccccc1Nc1cnc(-c3ccccc3)cn1)c1c(O)ccc(Cl)c12` are 49 nM and > 40000 nM.
Molecule `CC(C)(C)CN1CCC2(CC1)CN(c1ccccc1Nc1nnc(-c3ccc(C(F)(F)F)cc3)s1)c1c(O)ccc(C(F)(F)F)c12` yielded a bioavailability in data set [3] of 22%. In addition, the concentration at 24 h in [4] is 12 nM; in data set [5] it was 46 nM. Moreover, the remaining at 10 min in data set [6] worked out at 87%; in data set [10], 86%. This molecule also showed a half-life in [7] of 24 h. Further, the area under the curve (AUC) in data set [9] stood at 4.63 µM·h. Further, the figures for the half-maximal inhibitory concentration (IC50) (in data set [1]; on P2Y purinoceptor 1 [13]) were 450 nM and 0.08 nM, respectively. In [11], this molecule came in with a clearance of 4 mL/min/kg. For the same molecule, the Vd in data set [12] was found to be 6 L/kg.
In the case of `CC(C)(C)CN1CCC2(CC1)CN(c1ccccc1Nc1nnc(-c3ccc(C(C)(C)C)cc3)s1)c1c(O)ccc(C(F)(F)F)c12`, the bioavailability in [3] was determined as 14%. For the same molecule, the concentration at 24 h turned out to be 3.6 nM in data set [4] and 54 nM in [5]. The remaining at 10 min in [6] was found to be 84%; in [10] it was 82%. The molecule further showed a half-life in data set [7] of 13 h. The molecule further returned an exposure (AUC) in [9] of 6.96 µM·h. For the same molecule, the figures for the IC50 (in data set [1]; on P2Y purinoceptor 1 [13]) were 870 nM and 0.21 nM, respectively. In data set [11], the clearance amounted to 1.8 mL/min/kg. Besides, the Vd in [12] was 1.2 L/kg.
In turn, `CC(C)(C)CN1CCC2(CC1)CN(c1ccccc1Nc1nnc(-c3ccc(C(C)(C)C)cc3)s1)c1c(O)ccc(C#N)c12` displayed a Ki on P2Y purinoceptor 1 [8] of 9.7 nM. For the same molecule, the half-inhibitory concentration (IC50) in [1] was 1200 nM; at P2Y purinoceptor 1 [13], 0.34 nM.
Take `COC(=O)c1ccc(O)c2c1C1(CCN(CC(C)(C)C)CC1)CN2c1ccccc1Nc1nnc(-c2ccc(C(C)(C)C)cc2)s1`: the half-inhibitory concentration (IC50) came out at 840 nM in data set [1] and 0.32 nM on P2Y purinoceptor 1 [13].
As for `CC(C)(C)CN1CCC2(CC1)CN(c1ccccc1Nc1nnc(-c3ccc(OC(F)(F)F)cc3)s1)c1c(O)ccc(F)c12`, the Ki at P2Y purinoceptor 1 [8] is 5.3 nM. The half-maximal inhibitory concentration (IC50) came to 1600 nM in data set [1] and 2.7 nM on P2Y purinoceptor 1 [13].
For the molecule `CC(C)(C)CN1CCC2(CC1)CN(c1ccccc1Nc1nnc(-c3ccc(OC(F)(F)F)cc3)s1)c1c(O)ccc(Cl)c12`, the bioavailability in [3] was determined as 28%. In addition, the concentration at 24 h stood at 30 nM in [4] and 95 nM in data set [5]. In addition, the remaining at 10 min was 94% in data set [6] and 99% in data set [10]. This molecule also gave a half-life in data set [7] of 12 h. Moreover, the area under the curve (AUC) in [9] was 6.21 µM·h. The IC50 was found to be 900 nM in data set [1] and 0.63 nM at P2Y purinoceptor 1 [13]. The same molecule showed a clearance in [11] of 2.1 mL/min/kg. Moreover, the Vd in [12] was 2.1 L/kg.
As for `CC(C)(C)CN1CCC2(CC1)CN(c1ccccc1Nc1nnc(-c3ccccc3Cl)s1)c1c(O)ccc(Cl)c12`, the results for the half-inhibitory concentration (IC50) (in [1]; on P2Y purinoceptor 1 [13]) were 11000 nM and 9.8 nM, respectively.
Consider `CC(C)(C)CN1CCC2(CC1)CN(c1ccccc1Nc1nnc(-c3cccc(Cl)c3)s1)c1c(O)ccc(Cl)c12`, for which the IC50 in [1] stood at 2600 nM; at P2Y purinoceptor 1 [13], 3.6 nM.
Turning to `CC(C)(C)CN1CCC2(CC1)CN(c1ccccc1Nc1nnc(-c3ccc(Cl)cc3)s1)c1c(O)ccc(Cl)c12`, the half-maximal inhibitory concentration (IC50) in data set [1] was 1300 nM; on P2Y purinoceptor 1 [13] it was 1.6 nM.
Take `CC(C)(C)CN1CCC2(CC1)CN(c1ccccc1Nc1nnc(-c3cnccn3)s1)c1c(O)ccc(Cl)c12`: the remaining at 10 min in data set [6] came to 37%. Also, the IC50 came to 930 nM in data set [1] and 1.5 nM on P2Y purinoceptor 1 [13].
Taken in the same sequence, the figures for `Cc1cc(-c2nnc(Nc3ccccc3N3CC4(CCN(CC(C)(C)C)CC4)c4c(Cl)ccc(O)c43)s2)n(C)n1` were 75%, 900 nM and 0.2 nM.
